From ChEMBL document CHEMBL3046176, “Synthesis, crystal structure, and biological activities of 2-cyanoacrylates containing furan or tetrahydrofuran moieties” (2007) come the findings set out here.

What all share (assay type): functional
The test system of one assay is Tobacco mosaic virus. Nature of the assay: Antiviral activity against Tobacco mosaic virus (TMV) inoculated in fresh tobacco leaf at 100 mg/L by half-leaf method. The essentials:
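Half-leaf method on tobacco leaves at the 5-6 growth stage. Leaves were inoculated with TMV by juice-leaf rubbing at 5.88 × 10-2 µg/mL and cut along the main vein. One half was immersed in test solution and the other in double distilled water for 20 min, then cultured at 25 °C for 72 h, in triplicate. Inhibition = 100(CK − A)/CK, from average lesion counts.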

For assay [1], the system named is Medicago sativa. Nature of the assay: Herbicidal activity against Medicago sativa (alfalfa) assessed as herbicidal damage at 1.5 kg/ha measured after preemergence treatment. The note with it: pre-emergence. The essentials: (§1)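 Seeds were sown in 6 cm boxes of artificial mixed soil, covered with plastic film until emergence, and grown in a greenhouse. Sprays were applied right after sowing (preemergence) or after the first true leaf expanded (postemergence). Controls received the same amount of water/DMF/Tween 20. Above-ground fresh weight was taken 10 days after treatment, in triplicate, as % damage versus control.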

The subject of assay [2] is Brassica napus. Nature of the assay: Herbicidal activity against rape Brassica napus (oilseed rape) assessed as herbicidal damage at 1.5 kg/ha measured after postemergence treatment. The note with it: post-emergence. An outline of the steps: as §1
For assay [3], the system named is Amaranthus retroflexus. The experiment in a line: Herbicidal activity against Amaranthus retroflexus assessed as herbicidal damage at 1.5 kg/ha measured after postemergence treatment. The following applies: post-emergence. An outline of the steps: as §1
A further assay deals with Mycosphaerella arachidis. Nature of the assay: Antifungal activity against Mycosphaerella arachidis assessed as inhibition of mycelium growth at 50 mg/L at 26 degC measured after 72 hr. An outline of the steps: (§2)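 Mycelium growth assay on agar. 1 mL test solution (50 mg/L) was poured into a 9 cm plate with 9 mL agar medium. Controls used sterile water in its place. A 4 mm plug from the margin of an actively growing colony was placed in the centre and incubated at 26 °C. Hyphal diameter was measured over 72 h, in triplicate. Inhibition % = (control diameter − treated diameter)/control diameter.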

For assay [4], the system named is Digitaria sanguinalis. Nature of the assay: Herbicidal activity against hairy crabgrass Digitaria sanguinalis (hairy crabgrass) assessed as herbicidal damage at 1.5 kg/ha measured after postemergence treatment. The following applies: post-emergence. An outline of the steps:
as §1

Assay [5] relates to Digitaria sanguinalis. The experiment in a line: Herbicidal activity against hairy crabgrass Digitaria sanguinalis (hairy crabgrass) assessed as herbicidal damage at 1.5 kg/ha measured after preemergence treatment. The note with it: pre-emergence. An outline of the steps:
as §1

The subject of the next assay is Alternaria solani. The experiment in a line: Antifungal activity against Alternaria solani assessed as inhibition of mycelium growth at 50 mg/L at 26 degC measured after 72 hr. The essentials:
as §2

The subject of assay [6] is Medicago sativa. Nature of the assay: Herbicidal activity against Medicago sativa (alfalfa) assessed as herbicidal damage at 1.5 kg/ha measured after postemergence treatment. The note with it: post-emergence. An outline of the steps:
as §1

For assay [7], the system named is Brassica napus. The experiment in a line: Herbicidal activity against rape Brassica napus (oilseed rape) assessed as herbicidal damage at 1.5 kg/ha measured after preemergence treatment. The note with it: pre-emergence. The essentials: as §1
The next assay concerns Fusarium graminearum. The experiment in a line: Antifungal activity against Fusarium graminearum assessed as inhibition of mycelium growth at 50 mg/L at 26 degC measured after 72 hr. The essentials:
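Mycelium growth test on agar plates: 1 mL test solution (50 mg/L) mixed with 9 mL agar medium; sterile water in place of test solution for controls. 4 mm inocula cut from margins of actively growing colonies, placed at plate centre, incubated at 26 °C; mycelium diameter measured over 72 h. Inhibition % from mean hyphal diameter against control. Triplicate.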

The test system of assay [8] is Amaranthus retroflexus. The experiment in a line: Herbicidal activity against Amaranthus retroflexus assessed as herbicidal damage at 1.5 kg/ha measured after preemergence treatment. The following applies: pre-emergence. The essentials:
as §1

Assay [9] concerns Botryosphaeria berengeriana. The experiment in a line: Antifungal activity against Botryosphaeria berengeriana assessed as inhibition of mycelium growth at 50 mg/L at 26 degC measured after 72 hr. The essentials: as §2
The subject of the next assay is Cucumis sativus. Nature of the assay: Plant growth regulatory activity in Cucumis sativus (cucumber) seed assessed as number of root at 10 mg/L at 26 degC measured after 5 days. An outline of the steps: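 Cucumber seeds were incubated at 26 °C in the dark for 72 h, then 10 cotyledons were excised and treated. Incubation continued at 26 °C in the dark for 5 days. Roots were counted, with water-only controls, in triplicate.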

Another assay deals with Cladosporium cucumerinum. The experiment in a line: Antifungal activity against Cladosporium cucumerinum assessed as inhibition of mycelium growth at 50 mg/L at 26 degC measured after 72 hr. An outline of the steps: as §2

Consider `CCC/C(NCC1CCCO1)=C(\C#N)C(=O)OCCOCC` (stereo not given), for which the Activity is listed as 0% with Tobacco mosaic virus and 8.4% in the assay on Cucumis sativus. For the same compound, the inhibition at 1500 g/ha with Medicago sativa [1] came out at 15%; with Brassica napus [2], 36.3%; in the assay on Amaranthus retroflexus [3], 16.4%; in the assay on Digitaria sanguinalis [4] it was 0%; in the assay on Digitaria sanguinalis [5], 0%; in the assay with Medicago sativa [6], 19.2%. Moreover, the inhibition at 1500 g/ha in the assay with Brassica napus [7] and with Amaranthus retroflexus [8] was 0% in each case. Also, the inhibition at 50 µg/mL in the assay with Mycosphaerella arachidis was determined as 32.1%; in the assay with Alternaria solani, 0%; in the assay on Fusarium graminearum it was 23.3%; in assay [9] it was 4.5%; in the assay on Cladosporium cucumerinum it was 10.5%.

Take `CCOCCOC(=O)/C(C#N)=C(/CC)NCC1CCOC1` (stereo not given): the values for the Activity in the assay with Tobacco mosaic virus and with Cucumis sativus were 7.2% and 41.5%, respectively. The inhibition at 1500 g/ha in the assay with Medicago sativa [1] was 6%; with Brassica napus [2] it was 68%; in the assay on Amaranthus retroflexus [3], 51.6%; in the assay with Digitaria sanguinalis [4] it was 11.1%; in the assay with Digitaria sanguinalis [5], 0%; with Medicago sativa [6] it was 25.7%. The inhibition at 1500 g/ha is 34.1% in the assay with Brassica napus [7] and 4.2% in the assay with Amaranthus retroflexus [8]. Moreover, the inhibition at 50 µg/mL in the assay on Mycosphaerella arachidis turned out to be 39.3%; with Alternaria solani, 17.9%; in the assay with Fusarium graminearum, 20%; in assay [9], 9.1%; with Cladosporium cucumerinum it was 7.9%.

`CCOCCOC(=O)/C(C#N)=C(/NCc1ccc(Cl)nc1)SC`: the Activity is listed as 18.3% with Tobacco mosaic virus and -3.6% with Cucumis sativus. Besides, the inhibition at 1500 g/ha is 1.5% with Medicago sativa [1]; 100% in the assay with Brassica napus [2]; 100% in the assay with Amaranthus retroflexus [3]; 89.9% in the assay on Digitaria sanguinalis [4]; 18.6% in the assay on Digitaria sanguinalis [5]; 41.3% with Medicago sativa [6]. In addition, the inhibition at 1500 g/ha turned out to be 68.9% with Brassica napus [7] and 13.7% with Amaranthus retroflexus [8]. The inhibition at 50 µg/mL in the assay on Mycosphaerella arachidis came out at 21.4%; in the assay on Alternaria solani, 7.1%; in the assay on Fusarium graminearum, 6.7%; in assay [9] it was 22.7%; in the assay on Cladosporium cucumerinum, 0%.

Turning to `CCOCCOC(=O)/C(C#N)=C(\NCC1CCCO1)C(C)C` (stereo not given), the Activity was found to be 7.2% with Tobacco mosaic virus and 32.5% in the assay with Cucumis sativus. For the same compound, the inhibition at 1500 g/ha stood at 20.3% with Medicago sativa [1]; 97.2% in the assay on Brassica napus [2]; 100% in the assay with Amaranthus retroflexus [3]; 100% with Digitaria sanguinalis [4]; 40% with Digitaria sanguinalis [5]; 60.5% in the assay on Medicago sativa [6]. Further, the inhibition at 1500 g/ha with Brassica napus [7] is 80%; with Amaranthus retroflexus [8], 3.2%. In addition, the inhibition at 50 µg/mL in the assay with Mycosphaerella arachidis turned out to be 28.6%; with Alternaria solani, 14.3%; in the assay with Fusarium graminearum, 33.3%; in [9], 18.2%; with Cladosporium cucumerinum it was 0%.

On to `CCC/C(NCC1CCOC1)=C(\C#N)C(=O)OCCOCC` (stereo not given), for which the values for the Activity in the assay on Tobacco mosaic virus and in the assay on Cucumis sativus were 9.4% and 5.4%, respectively. Also, the inhibition at 1500 g/ha was found to be 0% in the assay on Medicago sativa [1]; 58.8% in the assay on Brassica napus [2]; 8.1% in the assay with Amaranthus retroflexus [3]; 1% in the assay with Digitaria sanguinalis [4]; 0% in the assay with Digitaria sanguinalis [5]; 11.4% in the assay on Medicago sativa [6]. Further, the inhibition at 1500 g/ha with Brassica napus [7] was determined as 0%; with Amaranthus retroflexus [8], 9.5%. Also, the inhibition at 50 µg/mL was 41.1% with Mycosphaerella arachidis; 10.7% with Alternaria solani; 0% with Fusarium graminearum; 27.3% in assay [9]; 21.1% with Cladosporium cucumerinum.

In the case of `CCOCCOC(=O)/C(C#N)=C(/CC)NCc1ccco1`, the Activity is listed as 13.3% in the assay with Tobacco mosaic virus and 11.4% with Cucumis sativus. The inhibition at 1500 g/ha was 0% in the assay on Medicago sativa [1]; 47.9% with Brassica napus [2]; 22.6% in the assay with Amaranthus retroflexus [3]; 27.3% in the assay on Digitaria sanguinalis [4]; 12.1% in the assay on Digitaria sanguinalis [5]; 35.9% with Medicago sativa [6]. For the same compound, the values for the inhibition at 1500 g/ha in the assay with Brassica napus [7] and in the assay on Amaranthus retroflexus [8] were 16.3% and 9.5%, respectively. Moreover, the inhibition at 50 µg/mL turned out to be 35.7% in the assay on Mycosphaerella arachidis; 0% in the assay on Alternaria solani; 20% in the assay with Fusarium graminearum; 27.3% in assay [9]; 21.1% with Cladosporium cucumerinum.

In the case of `CCOCCOC(=O)/C(C#N)=C(\NCc1ccco1)C(C)C`, the Activity in the assay with Tobacco mosaic virus turned out to be 0%; with Cucumis sativus, 2.4%. Moreover, the inhibition at 1500 g/ha with Medicago sativa [1] worked out at 4.5%; in the assay on Brassica napus [2], 56.3%; with Amaranthus retroflexus [3] it was 41.9%; in the assay on Digitaria sanguinalis [4] it was 0%; with Digitaria sanguinalis [5] it was 37.8%; in the assay on Medicago sativa [6] it was 26.3%. The inhibition at 1500 g/ha with Brassica napus [7] is 3.3%; with Amaranthus retroflexus [8] it was 6.3%. Besides, the inhibition at 50 µg/mL amounted to 37.5% with Mycosphaerella arachidis; 17.9% in the assay on Alternaria solani; 23.3% in the assay with Fusarium graminearum; 22.7% in [9]; 13.2% with Cladosporium cucumerinum.

As for `CCOCCOC(=O)/C(C#N)=C(/C)NCC1CCCO1` (stereo not given), the Activity in the assay on Tobacco mosaic virus is 7.5%; in the assay with Cucumis sativus, -6.6%. For the same compound, the inhibition at 1500 g/ha stood at 11.3% in the assay with Medicago sativa [1]; 57.9% with Brassica napus [2]; 36.4% in the assay with Amaranthus retroflexus [3]; 7.1% with Digitaria sanguinalis [4]; 5.7% in the assay on Digitaria sanguinalis [5]; 28.7% in the assay with Medicago sativa [6]. Further, the inhibition at 1500 g/ha was found to be 8.5% in the assay with Brassica napus [7] and 0% with Amaranthus retroflexus [8]. Moreover, the inhibition at 50 µg/mL was 44.6% in the assay on Mycosphaerella arachidis; 0% in the assay with Alternaria solani; 10% in the assay with Fusarium graminearum; 9.1% in [9]; 13.2% in the assay on Cladosporium cucumerinum.

With `CCOCCOC(=O)/C(C#N)=C(\NCC1CCOC1)C(C)C` (stereo not given), the figures for the Activity with Tobacco mosaic virus and in the assay on Cucumis sativus were 4.9% and 14.4%, respectively. The inhibition at 1500 g/ha came out at 2.3% with Medicago sativa [1]; 88.2% in the assay on Brassica napus [2]; 37.8% with Amaranthus retroflexus [3]; 57.6% in the assay on Digitaria sanguinalis [4]; 0% in the assay with Digitaria sanguinalis [5]; 41.3% in the assay with Medicago sativa [6]. Moreover, the values for the inhibition at 1500 g/ha in the assay on Brassica napus [7] and in the assay on Amaranthus retroflexus [8] were 0% and 12.6%, respectively. Besides, the inhibition at 50 µg/mL in the assay with Mycosphaerella arachidis came to 17.9%; in the assay on Alternaria solani, 0%; with Fusarium graminearum it was 0%; in assay [9] it was 9.1%; in the assay with Cladosporium cucumerinum, 5.3%.

On to `CCC/C(NCc1ccoc1)=C(\C#N)C(=O)OCCOCC`, for which the Activity in the assay on Tobacco mosaic virus is 0%; in the assay on Cucumis sativus, -6.6%. The inhibition at 1500 g/ha in the assay with Medicago sativa [1] was 4.5%; in the assay on Brassica napus [2], 25.2%; in the assay with Amaranthus retroflexus [3] it was 14.3%; in the assay with Digitaria sanguinalis [4], 0%; in the assay on Digitaria sanguinalis [5], 35.7%; with Medicago sativa [6], 31.1%. Besides, the inhibition at 1500 g/ha with Brassica napus [7] and with Amaranthus retroflexus [8] was 0% each time. For the same compound, the inhibition at 50 µg/mL with Mycosphaerella arachidis was determined as 12.5%; in the assay on Alternaria solani, 25%; with Fusarium graminearum, 16.7%; in assay [9], 31.8%; in the assay with Cladosporium cucumerinum, 21.1%.

As usually defined, the inhibition is how much of the control response was suppressed.
